Assay results from ChEMBL document CHEMBL1649115, “Enhanced susceptibility to antifungal oligopeptides in yeast strains overexpressing ABC multidrug efflux pumps” (Antimicrob Agents Chemother, 2008).
In brackets after ≈: the same amount, converted by molar mass. Residues, ends and D or L forms follow the SMILES beside them. *: point of attachment. Ethyl(2-NH2) = NCC*

Columns and labels:
Saccharomyces cerevisiae [1] = assay: Drug uptake in Saccharomyces cerevisiae AD12345678 at 200 uM pretreated for 10 mins measured after 60 mins by fluorescamine staining; type: ADME, organism-based; details: in vivo, 1 h
Saccharomyces cerevisiae [2] = assay: Drug uptake in Saccharomyces cerevisiae ADCDR1 expressing Candida albicans CDR1 efflux pump at 200 uM pretreated for 10 mins measured after 60 mins by fluorescamine staining; type: ADME, organism-based; details: in vivo, 1 h
Saccharomyces cerevisiae [3] = assay: Drug uptake in Saccharomyces cerevisiae ADCDR2 expressing Candida albicans CDR2 efflux pump at 200 uM pretreated for 10 mins measured after 60 mins by fluorescamine staining; type: ADME, organism-based; details: in vivo, 1 h
Saccharomyces cerevisiae [4] = assay: Drug uptake in Saccharomyces cerevisiae ADMDR1 expressing Candida albicans MDR1 efflux pump at 200 uM pretreated for 10 mins measured after 60 mins by fluorescamine staining; type: ADME, organism-based; details: in vivo, 1 h
Saccharomyces cerevisiae [5] = assay: Prodrug stability in wild type Saccharomyces cerevisiae ATCC 9763 assessed as compound cleavage rate measured per mg of protein; type: ADME, organism-based; details: in vivo
Saccharomyces cerevisiae [6] = assay: Prodrug stability in Saccharomyces cerevisiae AD12345678 assessed as compound cleavage rate measured per mg of protein; type: ADME, organism-based; details: in vivo
Saccharomyces cerevisiae [7] = assay: Prodrug stability in Saccharomyces cerevisiae ADCDR1 expressing Candida albicans CDR1 efflux pump assessed as compound cleavage rate measured per mg of protein; type: ADME, organism-based; details: in vivo
Saccharomyces cerevisiae [8] = assay: Prodrug stability in Saccharomyces cerevisiae ADCDR2 expressing Candida albicans CDR2 efflux pump assessed as compound cleavage rate measured per mg of protein; type: ADME, organism-based; details: in vivo
Saccharomyces cerevisiae [9] = assay: Prodrug stability in Saccharomyces cerevisiae ADMDR1 expressing Candida albicans MDR1 efflux pump assessed as compound cleavage rate measured per mg of protein; type: ADME, organism-based; details: in vivo
Candida albicans [10] = assay: Prodrug stability in wild type Candida albicans 10261 assessed as compound cleavage rate measured per mg of protein; type: ADME, organism-based; details: in vivo
Candida albicans [11] = assay: Prodrug stability in fluconazole sensitive Candida albicans isolate Gu4 assessed as compound cleavage rate measured per mg of protein; type: ADME, organism-based; details: in vivo
Outline: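 Oligopeptides were incubated with cell extracts of the yeast cells, and their hydrolytic enzymes cleaved them. The amino acids released were quantified by the Cd-ninhydrin method.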

Candida albicans [12] = assay: Prodrug stability in fluconazole sensitive Candida albicans isolate B3 assessed as compound cleavage rate measured per mg of protein; type: ADME, organism-based; details: in vivo
Saccharomyces cerevisiae [13] = assay: Antifungal activity against wild type Saccharomyces cerevisiae ATCC 9763 in YNPG-proline medium after 24 hrs by microdilution method; type: functional; details: ATCC 9763, 24 h
Saccharomyces cerevisiae [14] = assay: Antifungal activity against Saccharomyces cerevisiae AD12345678 in YNPG-proline medium after 24 hrs by microdilution method; type: functional; details: AD12345678, 24 h
Saccharomyces cerevisiae [15] = assay: Antifungal activity against Saccharomyces cerevisiae ADCDR1 expressing Candida albicans CDR1 efflux pump in YNPG-proline medium after 24 hrs by microdilution method; type: functional; details: ADCDR1, 24 h
Saccharomyces cerevisiae [16] = assay: Antifungal activity against Saccharomyces cerevisiae ADCDR2 expressing Candida albicans CDR2 efflux pump in YNPG-proline medium after 24 hrs by microdilution method; type: functional; details: ADCDR2, 24 h
Saccharomyces cerevisiae [17] = assay: Antifungal activity against Saccharomyces cerevisiae ADMDR1 expressing Candida albicans MDR1 efflux pump in YNPG-proline medium after 24 hrs by microdilution method; type: functional; details: ADMDR1, 24 h
Saccharomyces cerevisiae [18] = assay: Antifungal activity against wild type Saccharomyces cerevisiae ATCC 9763 in YNPG medium containing 1 mg/ml […] after 24 hrs by microdilution method; type: functional; details: ATCC 9763, 24 h
Saccharomyces cerevisiae [19] = assay: Antifungal activity against Saccharomyces cerevisiae AD12345678 in YNPG medium containing 1 mg/ml […] after 24 hrs by microdilution method; type: functional; details: AD12345678, 24 h
Saccharomyces cerevisiae [20] = assay: Antifungal activity against Saccharomyces cerevisiae ADCDR1 expressing Candida albicans CDR1 efflux pump in YNPG medium containing 1 mg/ml […] after 24 hrs by microdilution method; type: functional; details: ADCDR1, 24 h
Saccharomyces cerevisiae [21] = assay: Antifungal activity against Saccharomyces cerevisiae ADCDR2 expressing Candida albicans CDR2 efflux pump in YNPG medium containing 1 mg/ml […] after 24 hrs by microdilution method; type: functional; details: ADCDR2, 24 h
Saccharomyces cerevisiae [22] = assay: Antifungal activity against Saccharomyces cerevisiae ADMDR1 expressing Candida albicans MDR1 efflux pump in YNPG medium containing 1 mg/ml […] after 24 hrs by microdilution method; type: functional; details: ADMDR1, 24 h
Candida albicans [23] = assay: Antifungal activity against wild type Candida albicans 10261 in RPMI-1640 buffered medium after 24 hrs by microdilution method; type: functional
Outline: (§1)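 C. albicans cells were grown in 2% glucose, 1% yeast extract, 1% Bacto peptone medium before testing. […] CARE-2 fingerprinting confirmed that each pair is a single strain.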

Candida albicans [24] = assay: Antifungal activity against fluconazole sensitive Candida albicans isolate Gu4 in RPMI-1640 buffered medium after 24 hrs by microdilution method; type: functional; outline: as §1
Candida albicans [25] = assay: Antifungal activity against fluconazole resistant Candida albicans isolate Gu5 overexpressing CDR1 and CDR2 in RPMI-1640 buffered medium after 24 hrs by microdilution method; type: functional; details: isolate Gu5, 24 h
Outline: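 C. albicans cells were grown in 2% glucose, 1% yeast extract, 1% Bacto peptone medium before testing. CARE-2 fingerprinting confirmed that each pair is a single strain.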

Candida albicans [26] = assay: Antifungal activity against fluconazole sensitive Candida albicans isolate B3 in RPMI-1640 buffered medium after 24 hrs by microdilution method; type: functional; outline: as §1
Candida albicans [27] = assay: Antifungal activity against fluconazole resistant Candida albicans isolate B4 overexpressing MDR1 in RPMI-1640 buffered medium after 24 hrs by microdilution method; type: functional; outline: as §1
[28] = Candida albicans, 10261, 24 h, read-out: MIC
[29] = Candida albicans, isolate Gu4, 24 h, read-out: MIC
[30] = Candida albicans, isolate B3, 24 h, read-out: MIC
[31] = Candida albicans, isolate B4, 24 h, read-out: MIC

SMILES	Drug uptake (Saccharomyces cerevisiae [1])	Drug uptake (Saccharomyces cerevisiae [2])	Drug uptake (Saccharomyces cerevisiae [3])	Drug uptake (Saccharomyces cerevisiae [4])	Stability (Candida albicans [10])	Stability (Candida albicans [11])	Stability (Candida albicans [12])	MIC (Saccharomyces cerevisiae [13])	MIC (Saccharomyces cerevisiae [14])	MIC (Saccharomyces cerevisiae [15])	MIC (Saccharomyces cerevisiae [16])	MIC (Saccharomyces cerevisiae [17])	MIC (Candida albicans [23]; [28])	MIC (Candida albicans [24]; [29])	MIC (Candida albicans [26]; [30])	MIC (Candida albicans [27]; [31])	further results
CC(C)C[C@H](NC(=O)[C@H](CC(C)C)NC(=O)[C@@H](N)COCCN)C(=O)NCC(=O)O (H-S(Ethyl(2-NH2))LLG-OH) [listing 1 of 2 here]	0.51 nmol/min/mg	0.83 nmol/min/mg	0.96 nmol/min/mg	0.65 nmol/min/mg	20 nmol/min	20 nmol/min	20 nmol/min										Stability (Saccharomyces cerevisiae [5]): 14 nmol/min; Stability (Saccharomyces cerevisiae [6]): 14 nmol/min; Stability (Saccharomyces cerevisiae [7]): 14 nmol/min; Stability (Saccharomyces cerevisiae [8]): 14 nmol/min; Stability (Saccharomyces cerevisiae [9]): 14 nmol/min
CC(C)C[C@H](NC(=O)[C@H](CC(C)C)NC(=O)[C@@H](N)COCCN)C(=O)NCC(=O)O (H-S(Ethyl(2-NH2))LLG-OH) [listing 2 of 2 here]								64 µg/mL (≈ 148 µM)	64 µg/mL (≈ 148 µM)	16 µg/mL (≈ 37.1 µM)	32 µg/mL (≈ 74.2 µM)	64 µg/mL (≈ 148 µM)					
CC(C)C[C@H](NC(=O)[C@H](CC(C)C)NC(=O)[C@H](CC(C)C)NC(=O)[C@@H](N)COCCN)C(=O)NCC(=O)O (H-S(Ethyl(2-NH2))LLLG-OH) [listing 1 of 2 here]	0.31 nmol/min/mg	0.49 nmol/min/mg	0.51 nmol/min/mg	0.28 nmol/min/mg	20 nmol/min	20 nmol/min	20 nmol/min										Stability (Saccharomyces cerevisiae [5]): 14 nmol/min; Stability (Saccharomyces cerevisiae [6]): 14 nmol/min; Stability (Saccharomyces cerevisiae [7]): 14 nmol/min; Stability (Saccharomyces cerevisiae [8]): 14 nmol/min; Stability (Saccharomyces cerevisiae [9]): 14 nmol/min
CC(C)C[C@H](NC(=O)[C@H](CC(C)C)NC(=O)[C@H](CC(C)C)NC(=O)[C@@H](N)COCCN)C(=O)NCC(=O)O (H-S(Ethyl(2-NH2))LLLG-OH) [listing 2 of 2 here]								256 µg/mL (≈ 470 µM)	256 µg/mL (≈ 470 µM)	128 µg/mL (≈ 235 µM)	128 µg/mL (≈ 235 µM)	256 µg/mL (≈ 470 µM)					
[N-]=[N+]=CC(=O)CC[C@H](N)C(=O)O [6-DIAZO-5-OXO-L-NORLEUCINE]	2 nmol/min/mg	2.32 nmol/min/mg	2.25 nmol/min/mg	1.98 nmol/min/mg									4 µg/mL (≈ 23.4 µM)	4 µg/mL (≈ 23.4 µM)	4 µg/mL (≈ 23.4 µM)	4 µg/mL (≈ 23.4 µM)	MIC (Saccharomyces cerevisiae [18]): 0.5 µg/mL (≈ 2.92 µM); MIC (Saccharomyces cerevisiae [19]): 0.5 µg/mL (≈ 2.92 µM); MIC (Saccharomyces cerevisiae [20]): 0.125 µg/mL (≈ 0.73 µM); MIC (Saccharomyces cerevisiae [21]): 0.25 µg/mL (≈ 1.46 µM); MIC (Saccharomyces cerevisiae [22]): 0.5 µg/mL (≈ 2.92 µM); MIC (Candida albicans [25]): 1 µg/mL (≈ 5.84 µM)
C[C@H](N)C(=O)O [ALANINE]	3.51 nmol/min/mg	4.16 nmol/min/mg	4.35 nmol/min/mg	3.33 nmol/min/mg													
OC(Cn1cncn1)(Cn1cncn1)c1ccc(F)cc1F [FLUCONAZOLE]								2 µg/mL (≈ 6.53 µM)	1 µg/mL (≈ 3.27 µM)	32 µg/mL (≈ 104 µM)	16 µg/mL (≈ 52.2 µM)	32 µg/mL (≈ 104 µM)	4 µg/mL (≈ 13.1 µM)	8 µg/mL (≈ 26.1 µM)	4 µg/mL (≈ 13.1 µM)	64 µg/mL (≈ 209 µM)	MIC (Candida albicans [23]): 4 µg/mL (≈ 13.1 µM); MIC (Candida albicans [24]): 8 µg/mL (≈ 26.1 µM); MIC (Candida albicans [26]): 4 µg/mL (≈ 13.1 µM); MIC (Candida albicans [27]): 64 µg/mL (≈ 209 µM)
C[C@H](NC(=O)[C@H](Cc1cnc[nH]1)NC(=O)[C@H](CO)NC(=O)[C@@H](N)CC(=O)O)C(=O)N[C@@H](CCCCN)C(=O)N[C@@H](CCCNC(=N)N)C(=O)N[C@@H](Cc1cnc[nH]1)C(=O)N[C@@H](Cc1cnc[nH]1)C(=O)NCC(=O)N[C@@H](Cc1ccc(O)cc1)C(=O)N[C@@H](CCCCN)C(=O)N[C@@H](CCCNC(=N)N)C(=O)N[C@@H](CCCCN)C(=O)N[C@@H](Cc1ccccc1)C(=O)N[C@@H](Cc1cnc[nH]1)C(=O)N[C@@H](CCC(=O)O)C(=O)N[C@@H](CCCCN)C(=O)N[C@@H](Cc1cnc[nH]1)C(=O)N[C@@H](Cc1cnc[nH]1)C(=O)N[C@@H](CO)C(=O)N[C@@H](Cc1cnc[nH]1)C(=O)N[C@@H](CCCNC(=N)N)C(=O)NCC(=O)N[C@@H](Cc1ccc(O)cc1)C(=O)O [HISTATIN 5]					0.3 nmol/min	0.3 nmol/min	0.3 nmol/min	128 µg/mL (≈ 42.2 µM)	128 µg/mL (≈ 42.2 µM)	128 µg/mL (≈ 42.2 µM)	128 µg/mL (≈ 42.2 µM)	128 µg/mL (≈ 42.2 µM)	32 µg/mL (≈ 10.5 µM)	32 µg/mL (≈ 10.5 µM)	32 µg/mL (≈ 10.5 µM)	32 µg/mL (≈ 10.5 µM)	MIC (Candida albicans [25]): 32 µg/mL (≈ 10.5 µM)
